Test results: ChEMBL document CHEMBL3826940, “Amphipathicity Determines Different Cytotoxic Mechanisms of Lysine- or Arginine-Rich Cationic Hydrophobic Peptides in Cancer Cells” (J Med Chem, 2016)
Calls of active or inactive are those of the source. The rule behind the calls is not given here.

Columns and labels:
HeLa [1] = assay: Induction of apoptosis in human HeLa cells assessed as necrotic cells at 5 uM after 15 mins by annexin V/FITC staining-based flow cytometric method relative to control; type: functional
Summary of the method: (§1)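 Cells were grown 24 h in 6-well plates, then exposed to 5 μM peptide for 15 min. They were collected, washed twice with PBS, and stained with annexin V-FITC plus PI for 20 min at room temperature in the dark before flow cytometry.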

HeLa [2] = assay: Cytotoxicity against human HeLa cells assessed as cell viability after 24 hrs by MTT assay; type: functional, cell-based
Summary of the method: (§2)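 MTT viability assay. Cells were seeded at 1 × 10^4 cells/well in complete medium and grown 24 h. Medium was replaced with fresh medium containing peptide over a concentration series and incubated 24 h. MTT (5 mg/mL) was added for 4 h, formazan was dissolved in DMSO, and A490 was read. IC50 was derived from mean ± SD of three independent experiments.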

MCF7 [3] = assay: Selectivity index, ratio of IC50 for HLF to IC50 for human MCF7 cells
MCF7 [4] = assay: Selectivity index, ratio of IC50 for HUVEC to IC50 for human MCF7 cells
[5] = Cytotoxicity against human 293T cells assessed as cell viability after 24 hrs by MTT assay; type: cell-based, HEK-293T; summary of the method: as §2
HeLa [6] = assay: Induction of apoptosis in human HeLa cells assessed as caspase-3 activation at 5 uM after 1 to 4 hrs by caspase-glo assay; type: functional, cell-based
Summary of the method: (§3)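 Cells in 96-well plates were exposed to 5 μM peptide for 5, 10, 15 or 30 min, or 1, 2, 3 or 4 h. Caspase-Glo 3/7 reagent was added, the plate shaken 30 s and incubated 2 h at room temperature, and luminescence was read.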

HeLa [7] = assay: Induction of reactive oxygen species generation in human HeLa cells at 5 uM after 30 mins by DCFH-DA staining-based fluorescence assay; type: functional, cell-based
Summary of the method: (§4)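 Cells in 96-well plates were loaded with DCFH-DA for 20 min at 37 °C, then treated with or without 5 μM peptide for 30 min. After a PBS wash, DCF fluorescence was read at 485/535 nm and expressed as fold change versus untreated cells.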

A549 [8] = assay: Selectivity index, ratio of IC50 for HUVEC to IC50 for human A549 cells
[9] = Drug uptake in cytoplasm of human HeLa cells at 5 uM after 2 to 30 mins using iridium dye labeled compound by confocal microscopic method; type: ADME, cell-based
Summary of the method: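 Peptides were labelled at the N-terminal His with [Ir(ppy)2(H2O)2]OTf: 200 μM each, mixed 1:1 in PBS, 2 h at 37 °C in the dark. HeLa cells (1 × 10^5 per dish, grown 24 h) were exposed to 5 μM labelled peptide. Live-cell confocal images were taken at 0, 5 and 15 min (excitation 403 nm, emission 500–560 nm).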

HeLa [10] = assay: Induction of apoptosis in human HeLa cells assessed as viable cells at 5 uM after 15 mins by annexin V/FITC staining-based flow cytometric method (reference value: 99.8%); type: functional; settings: 0.25 h, read-out: Activity; summary of the method: as §1
MCF7 [11] = assay: Cytotoxicity against human MCF7 cells assessed as cell viability after 24 hrs by MTT assay; type: functional, cell-based; summary of the method: as §2
A549 [12] = assay: Induction of reactive oxygen species generation in human A549 cells at 5 uM after 30 mins by DCFH-DA staining-based fluorescence assay; type: functional, cell-based; summary of the method: as §4
[13] = Hemolytic activity in mouse RBC after 1 hr; type: ADME, cell-based, Erythrocyte; settings: red blood cells
Summary of the method: (§5)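 Heparinized fresh mouse blood: RBCs were washed three times in 0.9% saline and diluted to 4.0 × 10^8 cells/mL. Peptides at various concentrations were incubated with the RBCs 1 h at 37 °C. After centrifugation at 1000 rpm for 10 min, supernatant absorbance was read at 540 nm, with 1% Triton X-100 set as 100% hemolysis.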

HeLa [14] = assay: Induction of apoptosis in human HeLa cells assessed as late apoptotic cells at 5 uM after 15 mins by annexin V/FITC staining-based flow cytometric method relative to control; type: functional; summary of the method: as §1
HeLa [15] = assay: Induction of shrinkage of human HeLa cells at 5 uM after 30 mins by microscopic method; type: functional, cell-based
Summary of the method: (§6)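 HeLa cells were co-incubated with 5 μM peptide for 30 min. Morphology was then examined under the microscope.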

HeLa [16] = assay: Induction of apoptosis in human HeLa cells assessed as early apoptotic cells at 5 uM after 15 mins by annexin V/FITC staining-based flow cytometric method (reference value: 0.1%); type: functional; summary of the method: as §1
HeLa [17] = assay: Induction of appearance of rounded human HeLa cells at 5 uM after 30 mins by microscopic method; type: functional, cell-based; summary of the method: as §6
HeLa [18] = assay: Induction of apoptosis in human HeLa cells assessed as caspase-3 activation at 5 uM after 5 mins by caspase-glo assay; type: functional, cell-based; summary of the method: as §3
HeLa [19] = assay: Induction of apoptosis in human HeLa cells assessed as caspase-3 cleavage at 5 uM after 5 mins by Western blot method; type: functional, cell-based
Summary of the method: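 HeLa cells (8 × 10^5 per 100 mm dish, grown 24 h) were exposed to 5 μM peptide for 5, 10 or 15 min. Lysates (with 1 mM PMSF) were run on 15% SDS-PAGE and blotted to PVDF. Blots were probed overnight at 4 °C with rabbit monoclonal anti-cleaved caspase-3, then HRP goat anti-rabbit, and detected by ECL with actin as loading control.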

A549 [20] = assay: Selectivity index, ratio of IC50 for HLF to IC50 for human A549 cells
HeLa [21] = assay: Selectivity index, ratio of IC50 for human 293T cells to IC50 for human HeLa cells; type: functional
MCF7 [22] = assay: Selectivity index, ratio of IC50 for human 293T cells to IC50 for human MCF7 cells; type: functional
HUVEC [23] = assay: Cytotoxicity against HUVEC assessed as cell viability after 24 hrs by MTT assay; type: cell-based, Homo sapiens; summary of the method: as §2
[24] = Induction of reactive oxygen species generation in human 293T cells at 5 uM after 30 mins by DCFH-DA staining-based fluorescence assay; type: cell-based; settings: hek-293t, 0.5 h; summary of the method: as §4
HeLa [25] = assay: Selectivity index, ratio of IC50 for HLF to IC50 for human HeLa cells
HeLa [26] = assay: Selectivity index, ratio of IC50 for HUVEC to IC50 for human HeLa cells
[27] = Cytotoxicity against HLF assessed as cell viability after 24 hrs by MTT assay; design: species or system Homo sapiens; summary of the method: as §2
A549 [28] = assay: Cytotoxicity against human A549 cells assessed as cell viability after 24 hrs by MTT assay; type: functional, cell-based; summary of the method: as §2
HeLa [29] = assay: Cytotoxicity against human HeLa cells assessed as cell mortality at 5 uM after 5 mins by Hoechst 33342/propidium iodide staining-based assay; type: functional
Summary of the method: (§7)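 HeLa cells treated with 5 μM peptide were co-stained with Hoechst 33342 (stains all nuclei) and propidium iodide (stains only membrane-compromised cells). Fluorescence imaging was done at time points up to 30 min.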

HeLa [30] = assay: Cytotoxicity against human HeLa cells assessed as lethality at 5 uM at 0 degC after 30 mins by MTT assay; type: functional, cell-based
Summary of the method: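 HeLa cells were incubated with peptide over a range of concentrations at 0 or 37 °C for 30 min. Lethality was then measured by MTT, with A490 read after DMSO solubilization.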

HeLa [31] = assay: Induction of morphological changes in human HeLa cells at 5 uM after 30 mins by microscopic method; type: functional, cell-based; summary of the method: as §6
HeLa [32] = assay: Cytotoxicity against human HeLa cells assessed as cell mortality at 5 uM after 5 mins by MTT assay; type: functional, cell-based
HeLa [33] = assay: Cytotoxicity against human HeLa cells assessed as cell mortality at 5 uM after 6 hrs by MTT assay; type: functional, cell-based
HeLa [34] = assay: Cytotoxicity against human HeLa cells assessed as lethality at 5 uM after 30 mins in presence of caspase-3 inhibitor Ac-DEVD-CHO by MTT assay; type: functional
Summary of the method: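 HeLa cells were seeded at 1 × 10^4 cells/well and grown 24 h. They were pretreated 30 min with 50 μM Ac-DEVD-CHO, then incubated with or without 5 μM peptide for 30 min. Survival was measured by MTT: 4 h with MTT, DMSO solubilisation, absorbance at 490 nm.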

A549 [35] = assay: Selectivity index, ratio of IC50 for human 293T cells to IC50 for human A549 cells; type: functional
[36] = Induction of reactive oxygen species generation in HLF at 5 uM after 30 mins by DCFH-DA staining-based fluorescence assay; settings: human, 0.5 h; summary of the method: as §4
MCF7 [37] = assay: Induction of reactive oxygen species generation in human MCF7 cells at 5 uM after 30 mins by DCFH-DA staining-based fluorescence assay; type: functional, cell-based; summary of the method: as §4
HUVEC [38] = assay: Induction of reactive oxygen species generation in HUVEC at 5 uM after 30 mins by DCFH-DA staining-based fluorescence assay; type: cell-based; settings: human, 0.5 h; summary of the method: as §4
HeLa [39] = assay: Cytotoxicity against human HeLa cells assessed as lethality at 5 uM after 30 mins by MTT assay; type: functional
Summary of the method: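 HeLa cells were grown in DMEM with 10% FBS and seeded at 1 × 10^4 cells/well, then grown 24 h. Medium was replaced with fresh medium containing 5 μM peptide for 30 min. MTT was added for 4 h and formazan was dissolved in DMSO (10 min, 37 °C). Lethality was read as absorbance at 490 nm.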

HeLa [40] = assay: Cytotoxicity against human HeLa cells assessed as cell mortality at 5 uM after 30 mins by Hoechst 33342/propidium iodide staining-based assay; type: functional; summary of the method: as §7
[41] = Hemolytic activity in mouse RBC at 0.39 to 50 uM after 1 hr; type: ADME, cell-based; settings: erythrocyte; summary of the method: as §5

CC(C)C[C@H](NC(=O)[C@H](CCCNC(=N)N)NC(=O)[C@H](CC(C)C)NC(=O)[C@H](CC(C)C)NC(=O)[C@H](CCCNC(=N)N)NC(=O)[C@H](CCCNC(=N)N)NC(=O)[C@H](CC(C)C)NC(=O)[C@H](CCCNC(=N)N)NC(=O)[C@H](CC(C)C)NC(=O)[C@H](CC(C)C)NC(=O)[C@H](CCCNC(=N)N)NC(=O)[C@H](CC(C)C)NC(=O)[C@H](CC(C)C)NC(=O)[C@H](CCCNC(=N)N)NC(=O)CNC(=O)CNC(=O)[C@@H](N)Cc1cnc[nH]1)C(N)=O
Activity (HeLa [1]): 0.1%
IC50 (HeLa [2]): 4.2 µM
Ratio IC50 (MCF7 [3]): 4
Ratio IC50 (MCF7 [4]): 4
IC50 ([5]; Homo sapiens, HEK-293T): 41.6 µM
Activity (HeLa [6]): inactive
Activity (HeLa [7]): Active
Ratio IC50 (A549 [8]): 4
Drug uptake [9]: Active
viability at 5 µM (HeLa [10]): 46.3%
IC50 (MCF7 [11]; MCF7, 24 h): 4.5 µM
Activity (A549 [12]): Active
HC50 at 1 h [13]: > 200 µM
Activity (HeLa [14]): 7.7%
Activity (HeLa [15]): Active
Activity (HeLa [16]): 45.9%
Activity (HeLa [17]): Active
Activity (HeLa [18]): Active
Activity (HeLa [19]): Active
Ratio IC50 (A549 [20]): 4
Ratio IC50 (HeLa [21]): 4
Ratio IC50 (MCF7 [22]): 4
IC50 (HUVEC [23]; Homo sapiens, HUVEC): 19 µM
Activity [24]: Non-toxic
Ratio IC50 (HeLa [25]): 4
Ratio IC50 (HeLa [26]): 4
IC50 ([27]; Homo sapiens, HLF): 21.4 µM
IC50 (A549 [28]; A549, 24 h): 4.8 µM
Activity (HeLa [29]): inactive
Activity (HeLa [30]): inactive
Activity (HeLa [31]): inactive
Activity (HeLa [32]): inactive
Activity (HeLa [33]): Active
Activity (HeLa [34]): 20%
Ratio IC50 (A549 [35]): 4
Activity [36]: Non-toxic
Activity (MCF7 [37]): Active
Activity (HUVEC [38]): Non-toxic
Activity (HeLa [39]): 56%
Activity (HeLa [40]): Active

H-HGGKLLKLLKKLLKLLK-NH2
IC50 (HeLa [2]): 3.3 µM
Activity ([5]; human, hek-293t): Toxic
Activity [41]: Toxic
Activity (MCF7 [11]): Active
Activity (HUVEC [23]; human, huvec): Toxic
Activity ([27]; human, hlf): Toxic
Activity (A549 [28]): Active
